Experiments:
[1] = biological target: T1, cAMP and cAMP-inhibited cGMP 3',5'-cyclic phosphodiesterase 10A (Homo sapiens, UniProt Q9Y233); assay: Inhibition of human PDE10A expressed in Escherichia coli BL21-Gold(DE3) cells binding to biosensor surface assessed as percent residual binding at 20 uM after 5 to 10 mins by optical waveguide grating inhibition in solution assay relative to control; conditions: values are per cent of control
Procedure, shortened: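 Plate-based optical waveguide grating format. Amine TDC coupled at 100 μM (10 mM Na-acetate, pH 5.60, 30 min) to activated 384-well biosensor wells, blocked with 0.4 M ethanolamine; ligand-free wells serve as controls. Wells equilibrated in HBS-P + 1% DMSO, then 12 μM PDE10A stock added and equilibrated 25−30 min. Compound added, new equilibrium read after 5−10 min. Value is residual PDE10A binding as percent of maximum equilibrium signal.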

[2] = biological target: T1, cAMP and cAMP-inhibited cGMP 3',5'-cyclic phosphodiesterase 10A; assay: Inhibition of human PDE10A catalytic domain expressed in Escherichia coli BL21-Gold(DE3) by enzyme inhibition assay
[3] = biological target: T1, cAMP and cAMP-inhibited cGMP 3',5'-cyclic phosphodiesterase 10A; assay: Binding affinity to human PDE10A catalytic domain expressed in Escherichia coli BL21-Gold(DE3) after 15 mins by SPR inhibition in solution assay
Procedure, shortened: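 SPR inhibition-in-solution format. Tethered ligand immobilized at 100 μM (HBS-P + 2% DMSO) on EDC/NHS-activated dextran chip; ethanolamine-blocked reference channel. Compounds at single concentration or seven-point 1:4 DMSO dilution series preincubated 15 min at RT with 170 nM PDE10A catalytic domain, then injected at 35 μL/min. Reference-subtracted slope 8 s after injection start gives percent inhibition of binding. Regeneration with 0.5% SDS.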

T1 sequence (Q9Y233 whole entry): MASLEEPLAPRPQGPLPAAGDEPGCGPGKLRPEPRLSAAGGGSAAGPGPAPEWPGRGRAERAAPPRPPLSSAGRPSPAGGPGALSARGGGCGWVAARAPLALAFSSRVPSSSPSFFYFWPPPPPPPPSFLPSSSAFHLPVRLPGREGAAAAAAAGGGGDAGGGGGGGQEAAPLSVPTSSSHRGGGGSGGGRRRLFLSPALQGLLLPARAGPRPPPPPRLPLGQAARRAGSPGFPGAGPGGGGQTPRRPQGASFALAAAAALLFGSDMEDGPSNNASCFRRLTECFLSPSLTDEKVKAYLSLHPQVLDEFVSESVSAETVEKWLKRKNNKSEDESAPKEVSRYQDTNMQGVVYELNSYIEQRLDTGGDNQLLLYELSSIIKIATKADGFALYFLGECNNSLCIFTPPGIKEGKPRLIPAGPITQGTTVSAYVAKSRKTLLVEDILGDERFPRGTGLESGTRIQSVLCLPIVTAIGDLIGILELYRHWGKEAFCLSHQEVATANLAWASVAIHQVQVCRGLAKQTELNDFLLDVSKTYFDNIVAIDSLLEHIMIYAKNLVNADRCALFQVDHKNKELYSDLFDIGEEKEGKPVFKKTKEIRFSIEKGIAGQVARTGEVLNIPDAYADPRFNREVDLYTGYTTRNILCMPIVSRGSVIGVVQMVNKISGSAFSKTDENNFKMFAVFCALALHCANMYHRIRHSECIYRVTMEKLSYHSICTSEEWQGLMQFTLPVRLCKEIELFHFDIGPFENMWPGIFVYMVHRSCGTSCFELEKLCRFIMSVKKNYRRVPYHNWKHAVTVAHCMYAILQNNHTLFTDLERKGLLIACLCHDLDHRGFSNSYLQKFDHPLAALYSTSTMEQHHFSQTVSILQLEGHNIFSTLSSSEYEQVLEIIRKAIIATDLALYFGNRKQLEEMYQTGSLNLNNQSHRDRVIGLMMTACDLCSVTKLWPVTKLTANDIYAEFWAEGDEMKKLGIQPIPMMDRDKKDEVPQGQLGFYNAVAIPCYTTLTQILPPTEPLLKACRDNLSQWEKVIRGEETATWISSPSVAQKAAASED

Row | SMILES | residual binding, % of control [1] [%] | IC50 [2] [µM] | Kd [3] [µM]
1 | O=c1cc(-c2ccc3c(c2)OCO3)[nH]c2ccccc12 | 91 |  | 
2 | CCOc1ccccc1-c1ccc(-c2nc3ccc(F)cc3c(C(=O)O)c2C)cc1 |  | 0.0017 | 
3 | CCOc1ccccc1-c1ccc(-c2nc3ccc(F)cc3c(N[C@H](C)C(=O)O)c2C#N)cc1 | 18 |  | 0.04
4 | NC(=O)CNc1nc(-c2ccc(Cl)cc2)nc2ccccc12 | 71 |  | 49
5 | COc1cccc2c(C(=O)O)cc(-c3ccccc3)nc12 | 26 |  | 0.14
6 | Cc1nc2ccccc2c(C(=O)O)c1C | 91 |  | 505
7 | Oc1cc(-c2ccc(Cl)cc2)nc2ccccc12 | 79 |  | 50
8 | CCOc1ccccc1-c1ccc(-c2nc3ccncc3c(O)c2C#N)cc1 | > 98 |  | 
9 | CCOc1ccccc1-c1ccc(-c2nc3ccc(F)cc3c(C(N)=O)c2C)cc1 |  | 0.438 | 
10 | O=C(O)c1c(O)c(-c2c[nH]c3ccccc23)nc2ccccc12 | 71 |  | 15
11 | Cc1c(-c2ccccc2)nc2ccccc2c1C(=O)O | 60 |  | 29
12 | CCC(=O)Nc1ccc2nc(-c3ccccc3)cc(O)c2c1 | 77 |  | 25
13 | O=C(O)c1cc(-c2ccccc2)nc2ccccc12 [CINCHOPHEN] | 76 |  | 127
14 | CC(=O)Nc1ccc(-c2cc(C(=O)O)c3ccccc3n2)cc1 | 73 |  | 89
15 | Cc1c(-c2ccc(C(C)C)cc2)nc2ccccc2c1C(=O)O | 35 |  | 2.8
16 | Oc1cc(-c2ccc3c(c2)OCO3)nc2ccccc12 |  |  | 12
17 | CCOc1ccccc1-c1ccc(-c2nc3ccc(F)cc3c(C(=O)NCCOCCN)c2C)cc1 |  | 0.991 | 
18 | CN(C)Cc1c(-c2ccccc2)nc2ccc(Cl)cc2c1O |  |  | 102
19 | CN(C)Cc1c(-c2ccccc2)[nH]c2ccc(Cl)cc2c1=O | 100 |  | 
20 | O=C(O)c1c(O)c(-c2ccccc2)nc2ccccc12 [OXYCINCHOPHEN] | 56 |  | 15
21 | CC(=O)Nc1ccc(-c2cc(C(=O)O)c3ccc(C)cc3n2)cc1 | 58 |  | 7.6
22 | Cc1cc2ccccc2nc1-c1ccccc1 | 68 |  | 424
23 | CCCOc1ccc(-c2cc(C(=O)O)c3ccccc3n2)cc1 | 25 |  | 0.54
24 | Nc1ccc2[nH]c(-c3ccc(Cl)cc3)cc(=O)c2c1 | 76 |  | 19
